proCasp7 act: procaspase-7 activators, primary screen, counter-screen for procaspase-3 activator project, biochemical, absorbance, HTS, human; Caspase-7 (Homo sapiens), P55210; recombinant procaspase-7, Ac-DEVD-pNA absorbance 405 nm; D23A/D198A/D206A triple mutant, cannot self-cleave; scale: DMSO 0, 5 µM enzyme 100; activation, % at 8.5 µM; 330,000 tested, 0.093% active;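 active means percent activation above the screen-wide mean plus 3 SD, cut at about 25% in these data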
Target sequence (P55210 whole entry D23A/D198A/D206A): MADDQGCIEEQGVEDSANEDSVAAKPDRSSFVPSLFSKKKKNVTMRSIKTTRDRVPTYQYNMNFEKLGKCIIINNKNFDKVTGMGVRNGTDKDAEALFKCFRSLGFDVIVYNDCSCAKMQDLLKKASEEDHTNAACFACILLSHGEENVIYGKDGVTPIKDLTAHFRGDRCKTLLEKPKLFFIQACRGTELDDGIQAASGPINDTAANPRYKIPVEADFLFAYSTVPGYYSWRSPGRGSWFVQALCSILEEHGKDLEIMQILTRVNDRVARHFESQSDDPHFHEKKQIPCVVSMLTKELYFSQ
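buffer or medium = Zinc-free HEPES/NaCl buffer, pH 7.4 | material = Procaspase-7 triple mutant (PC-7 D3A) | input = 2 µM procaspase-7 mutant as dispensed | signal = Epi-absorbance of released pNA at 405 nm, two timepoints | timing = 1 h preincubation, 2 h reaction | replicates = singlicate compound testing | evaluation = % activation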
AHR act: AHR activators, primary screen, cell-based, luminescence, luciferase reporter, human; 320,000 tested, 2.5% active; Aryl hydrocarbon receptor (Homo sapiens), P35869; AHR-responsive luciferase reporter cells; activation, % at 5 µM; AID 2796, 2010; in the data active means activation above about 47%;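 further: 0% = vehicle wells and 100% = reference agonist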
procasp3 activ: activators of human procaspase-3 D3A mutant, primary screen, biochemical, absorbance, PC-3 D3A mutant, single concentration | recombinant procaspase-3 D3A, Ac-DEVD-pNA absorbance 405 nm | activation, % at 8.5 µM | 330,000 tested, 0.11% active | AID 463141, 2010;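 active means activation above the mean of all tested compounds plus 3 SD, cut at about 21% in these data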;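 further: 0% = DMSO alone and 100% = DMSO wells spiked with extra 5 µM PC-3 D3A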
Target sequence (P42574 whole entry D9A/D28A/D175A): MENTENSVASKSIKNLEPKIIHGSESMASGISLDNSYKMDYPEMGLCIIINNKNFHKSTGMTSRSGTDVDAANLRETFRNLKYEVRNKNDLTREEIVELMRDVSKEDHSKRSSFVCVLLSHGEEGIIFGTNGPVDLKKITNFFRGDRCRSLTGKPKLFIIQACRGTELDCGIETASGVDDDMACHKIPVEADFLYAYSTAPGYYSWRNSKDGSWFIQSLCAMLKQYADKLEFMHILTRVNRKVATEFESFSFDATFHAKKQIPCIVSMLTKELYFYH
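Assay system – Procaspase-3 D3A mutant · Benchmarks – DMSO low control, extra-enzyme high control · Technique – 405 nm absorbance of p-nitroaniline, reads at 0 and 120 min · Doses – 8.5 µM nominal · Measure – % activation between DMSO and enzyme-spiked controls · Also added – Ac-DEVD-pNA chromogenic peptide substrate · Schedule – 1 h compound preincubation, 2 h substrate hydrolysis at 25 °C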
PolyA inh: polyadenylation inhibitors in yeast reporter cells, primary screen, luminescence, S. cerevisiae | S. cerevisiae SKY197-pL101 polyadenylation reporter, beta-gal luminescence; efflux-impaired pdr1/pdr3 knockout yeast; score 100 = 6 SD above DMSO | activity score, % at 12 µM | 300,000 tested, 0.02% active | AID 1875, 2009;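 active means lowest replicate activity score at least 50, where 100 means six control SD above control mean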;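 further: yeast exposed to compound for 9 h at 30 °C; higher score means more reporter readthrough which indicates perturbed polyadenylation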
AHR act cf: AHR activators, confirmation, cell-based, luminescence, luciferase reporter, human. human cells, AHR-responsive luciferase reporter. 2,300 tested, 87% active. activation, % at 9 µM. shares compounds with AHR act; in the data active means activation above about 49%;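 further: HepG2 hepatoma cells carrying a DRE-driven firefly luciferase reporter; 0% = vehicle wells and 100% = reference agonist wells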
PXR act counter: human PXR activators, counter-screen for AHR activator project, cell-based, luciferase luminescence. AID 434939, 2010. 2,300 tested, 88% active. cell-based PXR reporter. activation, % at 11.6 µM. shares compounds with AHR act; in the data active means activation above about 11%;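 further: human hepatoma DPX-2 cells expressing full-length human PXR; 0% = DMSO and 100% = reference agonist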
* hit, by the source's call; . = no result shown. An excerpt weighted towards active compounds, which were near 2.6% of everything screened.

SMILES | proCasp7 act | AHR act | procasp3 activ | PolyA inh | AHR act cf | PXR act counter
CC(=O)Nc1cccc(NC(=O)CSc2ncc(C(=O)Nc3ccccc3)c(=O)n2C)c1 | -2 | 16 | -5 | 3 | . | .
O=C(Nc1cc(C(F)(F)F)ccc1Cl)c1ccncc1 | 1 | -3 | 3 | 4 | . | .
Cc1ccc(OCC(=O)NCc2cccs2)c([N+](=O)[O-])n1 | 0 | 105* | -1 | -12 | 6 | 12*
Fc1ccc(-[n+]2nc(Nc3ccccc3)sc2-c2cccc(Cl)c2Cl)cc1 | 1 | 113* | -1 | 0 | 11 | 92*
O=C(NCCS(=O)(=O)N1CCN(c2ccc(F)cc2)CC1)C12CC3CC(CC(C3)C1)C2 | 1 | 2 | 4 | 2 | . | .
CC(=O)c1c(C)[nH]c(C(=O)NCCC2=CCCCC2)c1C | 10 | 146* | 5 | 4 | 110* | 70*
O=C(Nc1cc(Cl)cc(Cl)c1)c1cccc(OC(F)F)c1 | 5 | 81* | 5 | -10 | 94* | 44*
COCCNc1ncnc2c1cnn2Cc1ccc(Cl)cc1 | 8 | 2 | -5 | -5 | . | .
COc1ccc(OC)c(NC(=O)c2cccnc2)c1 | 17 | 7 | 2 | 25 | . | .
COc1ccc(C(C(=O)NC(C)(C)C)N(C(=O)CCC(=O)Nc2ccccn2)C2CCCCC2)cc1 (stereo not given) | 0 | 3 | 1 | 24 | . | .
CC(C)OC(=O)c1cccnc1SCC(=O)N(C)c1ccccc1 | -2 | 0 | 9 | -23 | . | .
COc1ccc(N/N=C(\C#N)C(N)=O)cc1 | 0 | 6 | -1 | -28 | . | .
CSc1nsc(N/N=C/c2ccc3c(c2)OCO3)c1C#N | -18 | 117* | -19 | -9 | 81* | 27*
CCOC(=O)c1c2ccc(OCC(=O)N/N=C/c3ccc(C)cc3)cc2n2ccccc12 | 11 | 24 | -4 | -6 | . | .
COc1cccc(NC2=C(NCCO)C(=O)c3ccccc3C2=O)c1 | -3 | 10 | -3 | -2 | . | .
CCOP(=O)(NC12CC3CC(CC(C3)C1)C2)NC12CC3CC(CC(C3)C1)C2 | -9 | 6 | -1 | 16 | . | .
CCOc1cccc2sc(NC(=O)c3ccc(Br)s3)nc12 | 0 | 97* | 2 | 1 | 20 | 13*
Cn1c2ccccc2c2nnc(SCC(N)=O)nc21 | 3 | 14 | 12 | 3 | . | .
COc1ccccc1N=Nc1c(O)[nH]c2ccc(Br)cc12 | 10 | 46 | 5 | 30 | . | .
COc1cccc(C(=O)Nc2nnc(C(C)C)s2)c1 | 5 | 133* | 1 | -2 | 0 | 28*
Cc1ccc2c(c1)c1nc3ccccc3nc1n2C | -7 | 88* | -2 | -44 | 117* | .
Oc1ccc(Nc2nc(-c3cccs3)cs2)cc1 | -20 | 0 | -6 | 19 | . | .
COc1ccc(/C=N/Nc2nncn2N)cc1Br | -29 | 88* | -11 | 2 | 41 | 12*
O=C(O)c1ccccc1C(=O)NCCc1ccc(Cl)cc1 | 2 | 97* | 1 | 5 | 64* | 10*
C/C(=N\Nc1ccc(F)cc1)c1ccncc1 | 1 | 33 | -4 | 17 | . | .
SMILES | proCasp7 act | AHR act | procasp3 activ | PolyA inh | AHR act cf | PXR act counter
O=C(Nc1cccc(-c2nc3cc(Cl)ccc3o2)c1)C1CCCO1 (stereo not given) | 0 | 118* | 1 | 9 | 126* | .
Cn1cncc1C#Cc1c(C=O)n(C)c2ccccc12 | -22 | 114* | -37 | . | 109* | 23*
O=C(N/N=C/c1ccc(-c2ccccc2[N+](=O)[O-])o1)c1cncc(Br)c1 | -9 | 83* | -11 | 9 | 76* | .
Cc1nn(-c2ccccc2)c(C)c1C(=O)OCC(=O)Nc1cccc(S(N)(=O)=O)c1 | 13 | 2 | -4 | . | . | .
COc1ccc(Cl)cc1N/C(N)=N/c1nc(C)cc(=O)[nH]1 | -1 | 8 | 7 | 18 | . | .
N#Cc1c(-c2ccccc2)c(C#N)c2nc3ccccc3n2c1N | -12 | 27 | 5 | -2 | . | .
O=C(Nc1ccccc1F)Nc1cc(Cl)ccc1-n1cncn1 | 3 | 11 | 1 | -5 | . | .
COc1cccc(-c2noc(-c3ccc(Br)o3)n2)c1 | 6 | 84* | 0 | . | 88* | 5
CCc1nc2cc(C)nn2c2nc3ccccc3n12 | 6 | 91* | 4 | -6 | 99* | 30*
Cc1ccccc1NC(=O)/C(C#N)=C\c1ccsc1 | -7 | 84* | -2 | -17 | 50* | 62*
Cc1nc2cncc(Br)c2n1C | 14 | 81* | -2 | 16 | 46 | 24*
O=C(Nc1ccc(OC(F)(F)F)cc1)c1ccc2nccnc2c1 | 6 | 86* | 2 | 13 | 81* | 15*
Cc1ccc(C(=O)NCCNc2nc3cc(C)c(C)cc3cc2C)cc1 | 9 | 82* | 4 | 8 | 77* | 28*
O=C(Nc1ccc2c(c1)OCO2)c1ccncc1 | 7 | 103* | -2 | -1 | 74* | .
Cc1c(/C=N/NC(N)=O)c2ccccn2c1C(=O)c1ccc(F)cc1 | -10 | 90* | 2 | -14 | 26 | 77*
O=C(Nc1ccc(Cl)cc1)c1ccc(S(=O)(=O)N2CCOCC2)cc1 | 0 | 80* | 3 | -2 | 86* | 17*
CCCCn1c(N)c(N(Cc2ccccc2OC)C(=O)CSCC(=O)Nc2cccc(C)c2)c(=O)[nH]c1=O | . | . | . | 7 | . | .
COc1cccc(/C=N/Nc2nc(-c3cccnc3)nc3ccccc23)c1 | -4 | 93* | -12 | 3 | 54* | 18*
CCc1nnc(NC(=O)CSc2ccc(-c3ccc(C)cc3)nn2)s1 | 6 | 12 | -2 | 12 | . | .
Cc1ccc(OCC(=O)N/N=C/c2cn[nH]c2-c2ccc(Cl)c(Cl)c2)cc1 | -2 | 47 | -1 | -1 | . | .
CC(CNC(=O)c1ccc(C#N)cc1)NC(=O)c1ccc(C#N)cc1 (stereo not given) | . | . | . | 6 | . | .
O=C(NNC(=O)c1sccc1-n1cccc1)c1ccccc1 | 10 | 137* | -6 | -22 | 128* | 48*
O=C(NNC(=O)c1sccc1-n1cccc1)c1cccc(Cl)c1 | 5 | 133* | -6 | . | 114* | 101*

Source: PubChem (several laboratories)
